Screening data (PubChem BioAssay)
Calb FLC: affects C. albicans growth with fluconazole. C. albicans CaCi-2 (fluconazole-resistant clinical isolate) + fluconazole, Alamar Blue growth, 48 h. growth inhibition, % (no concentration beside the values). 300,000 tested, 0.57% active. AID 1979;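 active = growth inhibition above about 58% in most replicates, limit read from the data, passing the limit was not always enough; inconclusive = exactly half the replicates above a set limit; inactive = most replicates below a set limit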;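 also: all wells also contain fluconazole at 8 µg/ml as a sub-toxic cotreatment; 0% = median of DMSO wells and 100% = median of geldanamycin control wells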
Mdm2 MdmX PPI: inhibitors of human Mdm2/MdmX interaction; O15151+Q00987; SaOS-2 split-luciferase Mdm2/MdmX complementation, luminescence; inhibition, % at 8 µM; 330,000 tested, 3% active;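 active = inhibition of at least 50% at 8 µM in the primary screen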
Target sequence (O15151 whole entry, looked up): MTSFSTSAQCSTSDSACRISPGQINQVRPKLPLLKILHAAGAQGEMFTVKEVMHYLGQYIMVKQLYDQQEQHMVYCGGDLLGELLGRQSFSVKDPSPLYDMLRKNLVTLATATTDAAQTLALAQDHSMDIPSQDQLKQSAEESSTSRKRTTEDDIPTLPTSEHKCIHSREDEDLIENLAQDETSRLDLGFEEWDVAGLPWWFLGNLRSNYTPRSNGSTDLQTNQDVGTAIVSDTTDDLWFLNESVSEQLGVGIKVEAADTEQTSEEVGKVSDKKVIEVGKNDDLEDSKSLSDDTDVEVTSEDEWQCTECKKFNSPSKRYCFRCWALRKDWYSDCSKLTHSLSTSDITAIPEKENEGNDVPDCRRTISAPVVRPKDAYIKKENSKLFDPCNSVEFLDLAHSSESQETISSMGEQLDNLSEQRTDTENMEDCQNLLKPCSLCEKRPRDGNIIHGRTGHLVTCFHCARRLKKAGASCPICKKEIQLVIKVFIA
Target sequence (Q00987 whole entry, looked up): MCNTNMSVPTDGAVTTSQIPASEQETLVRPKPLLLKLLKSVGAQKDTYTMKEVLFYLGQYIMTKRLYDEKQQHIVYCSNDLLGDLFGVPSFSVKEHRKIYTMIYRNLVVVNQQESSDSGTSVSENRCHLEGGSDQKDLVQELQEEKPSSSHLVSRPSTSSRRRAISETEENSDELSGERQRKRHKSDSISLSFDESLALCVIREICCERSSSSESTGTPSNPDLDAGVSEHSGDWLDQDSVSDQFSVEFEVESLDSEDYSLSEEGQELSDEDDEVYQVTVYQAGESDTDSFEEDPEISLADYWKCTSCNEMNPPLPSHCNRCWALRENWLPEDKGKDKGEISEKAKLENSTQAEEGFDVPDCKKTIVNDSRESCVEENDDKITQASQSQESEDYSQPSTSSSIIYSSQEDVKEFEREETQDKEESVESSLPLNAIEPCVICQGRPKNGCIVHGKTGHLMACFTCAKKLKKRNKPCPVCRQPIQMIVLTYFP
SKKanGAS inh: inhibitors of SKKanGAS S. pyogenes growth in kanamycin (SK-promoter or general growth effect). BacTiter-Glo, 6 h. inhibition, % at 7.5 µM. 300,000 tested, 1.3% active. AID 1662;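 active = mean replicate score, as percent of positive control median, at least 50; inconclusive = mean below 50 but one replicate at or above 50; inactive = mean and every replicate below 50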;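 also: strain carries kanamycin resistance gene driven by streptokinase promoter and grows in 40 µg/ml kanamycin; loss of luminescence reflects streptokinase promoter inhibition or plain growth inhibition; 0% = median of DMSO wells and 100% = positive control at its reference dose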
Beta apoptosis: beta cell apoptosis inhibition. INS-1E cytokine-induced death, ATP luminescence, 48 h; percent of positive-control rescue, neutral wells zero. protection from apoptosis, % (test concentration not listed). 300,000 tested, 0.8% active;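 active = Every replicate reaches about 75%, or at least half do and their mean reaches it too, limit read from the data; inconclusive = At least half of replicates reach the limit but their mean does not; inactive = Under half of replicates reach the limit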;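 also: 0% = cytokine-treated negative control wells and 100% = positive control rescue; higher means more ATP so stronger rescue from cytokine killing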
CSC inhib: cancer stem cell inhibition; cancer stem cell-like cells viability, luminescence; inhibition, % at 7.5 µM; 300,000 tested, 1.1% active; in the data active = inhibition above about 75%; inconclusive = no clear call, values can overlap the other calls; tested in HMLE shEcad cells
T cruzi repl: T. cruzi replication inhibition. T. cruzi beta-gal in NIH3T3, luminescence, 90 h. inhibition, % (concentration not given with the values). 300,000 tested, 1.4% active. AID 1885;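 active = mean inhibition across valid replicates above about 55%, limit read from the data; inconclusive = mean below that limit but half or more replicates reach it; inactive = mean below it, under half of replicates reach it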;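 also: signal also drops with host cell toxicity which is not excluded here; 0% = plate median of DMSO wells and 100% = zero luminescence signal; higher percent means less beta-gal luminescence so fewer parasites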
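Assay system: NIH/3T3 fibroblasts plus reporter T. cruzi. Amount: NIH/3T3 cells, 5,000 per well. Buffer or medium: DMEM, 2% fetal bovine serum. Doses: compound pinned at 50 nL/well, DMSO. Schedule: ≥90 h infection period, 3 h prior cell attachment. Signal: luminescent β-galactosidase signal after 60 min lysis. Read-out: parasite load inhibition, %.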
Mdm2 MdmX conf: human Mdm2/MdmX binding inhibition, confirmed; shares compounds with Mdm2 MdmX PPI; luminescent assay; inhibition, % at 8 µM; 10,000 tested, 55% active; in the data active = inhibition above about 40%
Full FLuc ctr: full-length luciferase inhibition in Mdm2/MdmX counter-screen; shares compounds with Mdm2 MdmX PPI; SaOS-2 full-length luciferase counterscreen, luminescence; inhibition, % at 8 µM; 6,200 tested, 77% active; AID 504607;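 active = mean inhibition at 8 µM reaching about 37%, which flags the compound as non-specific, limit read from the data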;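 also: p53-null SaOS-2 cells with luciferase driven by a doxycycline-inducible promoter; compound on cells about two nights before reading with doxycycline added after day one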
Numbers without * were called inactive; u = inconclusive; x = no result shown. A selection: hits, their analogues and other compounds. The true share with any hit is near 5.7%.

SMILES	Calb FLC	Mdm2 MdmX PPI	SKKanGAS inh	Beta apoptosis	CSC inhib	T cruzi repl	Mdm2 MdmX conf	Full FLuc ctr
CCC(=NCCc1c(C)[nH]c2ccc(C)cc12)C1=C(O)CC(c2ccccc2)CC1=O (stereo not drawn)	13	67*	14	15	72	12	61*	70*
O=C(Cc1ccc(Cl)cc1)NCCCNC(=O)c1cccnc1	-5	-27	2	49	-2	4	x	x
Cc1ccc(Nc2nnc(SCc3nc4ccccc4c(=O)[nH]3)s2)cc1	-9	66*	0	58	-4	-11	40*	17
CCN1C(=NCCN2CCOCC2)N[C@@H](c2ccccc2)C(C(=O)OC)=C1C	5	17	-4	1	-1	-6	x	x
CN(CC(=O)Nc1cccc(F)c1)C(=O)C1CCN(S(=O)(=O)c2ccc3c(c2)OCCO3)CC1	-6	18	-2	x	-3	13	x	x
COc1ccc(C(=O)O/N=C(\N)c2ccccn2)cc1	1	97*	4	4	10	-6	94*	24
Oc1ccccc1N1CCN(c2ncnc3scc(-c4ccc(F)cc4)c23)CC1	-27	39	26	15	16	3	x	x
Cn1ccc2cc(-c3ccc4ncnc(NCc5cccs5)c4c3)ccc21	x	64*	x	61	x	x	57*	25
CC(=O)NC(c1ccc(C)cc1)c1cc([N+](=O)[O-])c2cccnc2c1O (stereo not drawn)	109*	68*	u	71	104*	55*	68*	25
CC(=O)N1CCC(O)(c2ccc3c(c2)OCO3)CC1	-1	8	-4	-2	-17	-7	x	x
CCOC(=O)c1c(-c2ccc(OC)cc2)csc1NC(=O)CNCc1ccco1	27	11	8	5	69	31	x	x
Cc1sc(NC(=O)c2ccco2)c(C(c2cccnc2)N2CCC(C)CC2)c1C (stereo not drawn)	-5	74*	19	-1	-4	72*	76*	77*
Cc1ccc(Cc2cnc(NC(=O)c3ccco3)s2)cc1	u	-97	28	0	50	-13	x	x
O=S(=O)(c1cccs1)N1CCN(CCOc2ccc(Cl)cc2)CC1	x	14	x	-6	24	x	x	x
O=C1C=C(c2cc(F)ccc2F)C[C@@H](c2ccc(Cl)cc2)C1	x	-18	x	-4	49	x	x	x
CCOC(=O)c1c(NC(=O)c2cc(-c3cccc(O)c3)on2)sc(C(C)=O)c1C	5	75*	9	x	-2	-5	0	x
Fc1cccc(Nc2c3c(nc4ccccc24)CCC3)c1	-5	30	-4	12	4	25	x	x
CC(=O)n1cc(N(C(=O)CCl)c2ccc(Cl)cc2)c2ccccc21	30	99*	14	1	30	66*	100*	8
C(=N\Nc1ncnc2sc3c(c12)CCC3)/c1cccs1	27	58*	u	96*	94*	41	50*	19
COc1ccc(-c2nc3ccccc3c(C(=O)Nc3ccc(S(=O)(=O)Nc4cc(C)on4)cc3)c2C)cc1	4	76*	16	3	33	-8	56*	53*
O=C(c1ccc2c(=O)n3c(nc2c1)CCC3)N1CCCSC1=Nc1ccccc1	1	31	-3	-16	2	-5	x	x
C=CCSc1cc(C)nc2c(-c3ccc(Cl)cc3)c(C)nn12	u	37	2	18	15	22	x	x
CCN(CC(=O)Nc1ccc(NC(C)=O)cc1)C(=O)c1ccc(C(=O)c2ccccc2)cc1	x	9	x	3	x	x	x	x
O=C(Nc1ccc(Cl)cc1Cl)NC1CCCC1	-21	0	5	3	10	17	x	x
C[C@H](CO)N1C[C@H](C)[C@@H](CN(C)C(=O)Nc2ccc(C(F)(F)F)cc2)Oc2c(NC(=O)Nc3ccc(C(F)(F)F)cc3)cccc2C1=O	x	84*	x	7	106*	x	-6	x
SMILES	Calb FLC	Mdm2 MdmX PPI	SKKanGAS inh	Beta apoptosis	CSC inhib	T cruzi repl	Mdm2 MdmX conf	Full FLuc ctr
Oc1cccc(NC(=S)N=Nc2c(O)[nH]c3ccc(Br)cc23)c1	0	56*	89*	7	30	17	46*	57*
CNC(=S)NNC(=O)Cc1ccc(OC)cc1	-1	3	8	1	-2	-2	x	x
Cc1cccc([C@@H]2[C@@H]3C(=O)N(Cc4ccccc4)C(=O)[C@@H]3[C@]3(Cc4ccccc4)C(=O)N(c4ccc(C(F)(F)F)cc4)C(=O)N23)c1	15	99*	-1	10	11	21	100*	49*
O=C(COc1ccc(-n2cnnn2)cc1)Nc1cc(Cl)cc(Cl)c1	x	67*	x	x	x	x	34	x
N#CC1=C(N)Oc2cc(N)ccc2C1c1cccc(F)c1 (stereo not drawn)	-2	54*	2	6	50	4	44*	65*
CN(C)CCCN(C(=O)c1ccc2c(c1)CCCC2)c1nc2ccc(Cl)cc2s1	-29	54*	2	17	-5	45	19	x
COc1ccc(NC(=O)c2cc(-c3ccncc3)nc3ccc(Br)cc23)cc1OC	-7	97*	7	24	14	35	11	x
CCCCN1C(=O)C(O)(CC(=O)c2ccco2)c2cc(Br)ccc21 (stereo not drawn)	-33	65*	1	8	37	-10	51*	75*
CC(C)C/C=C1\CCc2c([nH]c3ccccc23)C1=O	0	-61	-6	7	-5	10	x	x
Cc1csc(NC(=O)c2cc(C)on2)n1	x	-33	x	-3	-1	x	x	x
COc1cccc(OC)c1OCc1cc(C2C3CCCC=C3C(C#N)=C(N)C2(C#N)C#N)c(C)cc1C (stereo not drawn)	12	51*	26	-8	3	17	1	x
CC(CC(=O)O)CC(=O)Nc1cc([N+](=O)[O-])ccc1O (stereo not drawn)	-11	-3	-2	-11	-14	5	x	x
COc1ccccc1-c1csc2ncnc(Sc3nnnn3C)c12	x	47	x	-23	-4	x	x	x
COc1ccc(-c2nn(-c3ccccc3)cc2/C=N/NC(=O)c2ccc(Br)o2)cc1	-12	68*	27	x	24	21	-38	x
Cn1nnnc1Sc1ncnc2scc(-c3ccc(F)cc3)c12	23	100*	-2	-18	35	-35	91*	54*
CCCOc1ccc(CNC(=O)c2ccc3nc(N4CCOCC4)sc3c2)cc1	-3	51*	-3	4	2	0	7	x
COCCn1c(C)cc(C(=O)COC(=O)c2cccc(O)c2)c1C	0	74*	5	2	-9	-10	85*	71*
